According to PubChem BioAssay:
The source made the active and inactive calls.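 The calls were made as follows, unless noted: active = inhibition of the reporter signal at or above 50%; inactive = inhibition below 50%.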

Key:
[1] = inhibitors of TNFa-induced NFkB p65 translocation, primary screen, imaging, HUVEC, MLSMR starter and 10KST1 sets (AID 438;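 active = inhibition above 20% together with a positive visual image hit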;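 also: compound added about 3h40 before a 20 min TNFalpha stimulation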;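 as to inhibition: signal is the nuclear over cytoplasmic p65 intensity ratio per well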); details: HUVEC TNFa-induced p65 nuclear translocation; cell count: measured here: nuclei count (cytotoxicity indicator), at 2.08 µM; inhibition: at 2 µM, stronger effect = higher value, 0% TNFa-plus-vehicle, 100% no-TNFa wells
[2] = reduction of polyQ htt aggregates in cells – imaging, exon1htt(103Q)mCFP cells, high-content imaging, primary screen (AID 483;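 active = visual image review flags a hit and inhibition of aggregation exceeds 20%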;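 also: compound exposure lasted 3 days before fixation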;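 as to nuclei count: percent of the per-plate median nuclei count of sample wells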); details: exon1htt(103Q)mCFP cell line, aggregate imaging, at 2 µM; inhibition of aggregation: stronger effect = higher value; nuclei count: measured here: cell count, toxicity
[3] = endothelial E-selectin expression blockers – imaging, HUVEC, immunofluorescence, MLSMR starter and 10KST1 sets, primary screen (AID 487;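 active = visually confirmed hit in the image check and inhibition above 20%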;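 as to inhibition: signal is fraction of cell area covered by stained E-selectin grains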;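 as to nuclei count: 100% = median nuclei count of all wells on the same plate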); details: HUVEC TNFalpha-induced E-selectin immunofluorescence imaging, at 2 µM; inhibition: stronger effect = higher value; nuclei count: measured here: cell number, toxicity
[4] = molecular target: Voltage-gated potassium channel subunit beta-2 (Rattus norvegicus) (UniProt P62483); test: inhibitors of rat Kvbeta2 reductase activity – biochemical, NADPH fluorescence, primary screen (AID 622;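 active = fluorescence slope higher than the sample average by over 3 SD, cut at about -0.22 in these data, passing the limit was not always enough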;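 also: slope of raw intensity against log time taken from 70 to 1610 s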); details: recombinant KvBeta, 4-cyanobenzaldehyde reduction, at 10 µM, stronger effect = higher value
[5] = molecular target: Voltage-gated potassium channel subunit beta-2 (Rattus norvegicus) (UniProt P62483); test: enhancers of rat Kvbeta2 NADPH turnover – biochemical, NADPH fluorescence, primary screen (AID 623;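 active = NADPH fluorescence slope more negative than the mean of all samples by about 3 SD, 99.7% confidence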;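 also: fluorescence intensity change per second fitted from 20 to 320 s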); details: Recombinant KvBeta, NADPH fluorescence decrease slope, 10 min; at 10 µM; stronger effect = lower value
[6] = molecular target: Muscarinic acetylcholine receptor M4 (Homo sapiens) (UniProt P08173); test: M4-linked GIRK flux change, two-sided – cell-based, HEK293 M4/GIRK, thallium flux, BTC-AM, M4 allosteric agonist project, primary screen (AID 625;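 active = fluorescence slope after compound addition differing from the mean of all tested samples at 99.7% confidence, mostly higher but some lower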;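 also: thallium influx through GIRK channels coupled to M4 in HEK293 cells with BTC-AM dye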); details: at 10 µM, actives lie on both sides
How it was run: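 Material: M4/GIRK1/GIRK2 stable HEK293 cell line. Medium: pH 7.3 thallium assay buffer. Dosing: single compound concentration, 10 µM final. Schedule: 1 h dye loading, 2 min kinetic read. Measured by: kinetic fluorescence with BTC-AM dye. Read-out: post-addition slope, 15–24 s, of baseline-normalized fluorescence. Benchmarks: carbachol and DMSO controls.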

[7] = blockers of RIG-like receptor reporter activation – cell-based, Sendai virus stimulus, luciferase, 10K MLSCN set, TLR/RLR signaling modifier project, primary screen (AID 602276;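 active = inhibition at or above 50% at 10 µM; inactive = inhibition below 50%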;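 also: firefly luciferase from ISG56 promoter only with Renilla not read in this screen; 0% = Sendai virus plus DMSO and 100% = medium plus DMSO without virus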); details: HEK293 RL24 IRF3 luciferase reporter, at 10 µM, stronger effect = higher value
[8] = TLR3 IRF3 reporter activation blockers – cell-based, poly I:C stimulus, luciferase, 10K MLSCN set, primary screen (AID 602277); details: HEK293-TLR3 RL24 IRF3 luciferase reporter, at 10 µM, stronger effect = higher value

Chain of Muscarinic acetylcholine receptor M4 (Homo sapiens) (P08173 whole entry, looked up): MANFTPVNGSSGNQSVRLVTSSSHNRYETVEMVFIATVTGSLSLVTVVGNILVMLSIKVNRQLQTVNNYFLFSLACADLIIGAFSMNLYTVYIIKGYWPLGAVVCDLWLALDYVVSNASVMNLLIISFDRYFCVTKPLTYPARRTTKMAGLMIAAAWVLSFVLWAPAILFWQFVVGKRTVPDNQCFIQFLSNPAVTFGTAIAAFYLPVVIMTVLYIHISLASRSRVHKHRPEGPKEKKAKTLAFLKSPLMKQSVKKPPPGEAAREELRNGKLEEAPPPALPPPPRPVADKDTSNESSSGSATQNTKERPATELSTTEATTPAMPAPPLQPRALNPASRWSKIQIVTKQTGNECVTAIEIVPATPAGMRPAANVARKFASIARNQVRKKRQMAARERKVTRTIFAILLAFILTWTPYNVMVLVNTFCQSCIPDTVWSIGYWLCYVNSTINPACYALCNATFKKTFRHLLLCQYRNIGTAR
Chain of Voltage-gated potassium channel subunit beta-2 (Rattus norvegicus) (P62483 whole entry, looked up): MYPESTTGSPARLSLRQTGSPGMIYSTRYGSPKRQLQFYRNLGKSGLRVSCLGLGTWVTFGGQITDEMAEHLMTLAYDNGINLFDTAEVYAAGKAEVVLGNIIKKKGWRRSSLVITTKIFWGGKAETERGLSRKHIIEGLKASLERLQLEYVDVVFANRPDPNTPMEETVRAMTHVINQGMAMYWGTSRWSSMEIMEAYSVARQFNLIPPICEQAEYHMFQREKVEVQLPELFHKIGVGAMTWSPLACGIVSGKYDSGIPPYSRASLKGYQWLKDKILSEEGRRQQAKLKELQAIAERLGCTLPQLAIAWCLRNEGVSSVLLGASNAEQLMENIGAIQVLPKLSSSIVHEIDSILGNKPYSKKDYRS

Structure (SMILES)	cell count [1]	inhibition [1]	inhibition of aggregation [2]	nuclei count [2] [%]	inhibition [3]	nuclei count [3] [%]	fluorescence slope [4]	NADPH fluorescence slope [5]	fluorescence slope [6]	inhibition [7]	inhibition [8]
CCCn1c(N2CCN(CC(=O)NCc3cccs3)CC2)nc2ccccc21	451	-6.7% (inactive)	5.2% (inactive)	110	-81.5% (inactive)	228	-0.437 (inactive)	-3.1e-05 (inactive)	0.00415 (inactive)	21.5% (inactive)	28.5% (inactive)
COc1ccccc1-c1noc(-c2ccco2)n1	691	7.2% (inactive)	16.8% (inactive)	82.3	6% (inactive)	101	-0.554 (inactive)	-4.8e-05 (inactive)	0.00616 (inactive)	-44.2% (inactive)	-96.7% (inactive)
O=C(NCc1ccco1)c1noc2c1CCCCC2	245	1.3% (inactive)	1.9% (inactive)	103	-32.5% (inactive)	117	-0.549 (inactive)	-2.4e-05 (inactive)	0.00608 (inactive)	-4% (inactive)	-51.6% (inactive)
COc1ccc(CN(C(=O)CNC(=O)c2ccco2)C(C(=O)NC2CCCC2)c2ccco2)cc1 (stereo not drawn)	510	7.2% (inactive)	3.1% (inactive)	105	-62.9% (inactive)	123	-0.592 (inactive)	-1.6e-05 (inactive)	0.00679 (inactive)	-14.2% (inactive)	-26.3% (inactive)
CCS(=O)(=O)N1CCC(C(=O)NC2CCCCC2)CC1	572	4.5% (inactive)	7.8% (inactive)	110	15.2% (inactive)	118	-0.483 (inactive)	-0.000241 (inactive)	0.00287 (inactive)	10% (inactive)	16% (inactive)
CC(C)[C@H](NC(=O)OC(C)(C)C)c1nnc(S(=O)(=O)Cc2c(F)cccc2Cl)o1	570	10.7% (inactive)	-0.1% (inactive)	89.7	36.5% (inactive)	101	-0.521 (inactive)	-0.000188 (inactive)	0.00242 (inactive)	32.2% (inactive)	21.7% (inactive)
CCOc1ccc(C(c2nnnn2Cc2ccccc2)N2CCN(C(=O)c3ccco3)CC2)cc1 (stereo not drawn)	621	-0.2% (inactive)	-6.3% (inactive)	101	20% (inactive)	104	-0.492 (inactive)	-2.2e-06 (inactive)	0.00546 (inactive)	-3.47% (inactive)	9.07% (inactive)
O=C1C=C(NCc2ccco2)C2(CCCCC2)O1	495	7.6% (inactive)	0.6% (inactive)	97.5	-229% (inactive)	125	-0.569 (inactive)	-5.7e-05 (inactive)	0.00577 (inactive)	17.4% (inactive)	20.2% (inactive)
CCc1nnc(NC(=O)CSc2nc3ccccc3s2)s1	604	7.1% (inactive)	-5.7% (inactive)	100	-44% (inactive)	112	-0.472 (inactive)	-5.3e-05 (inactive)	0.00516 (inactive)	11.9% (inactive)	12.6% (inactive)
CCOc1ccc(S(=O)(=O)Nc2ccccc2C(=O)Nc2ccccc2N2CCOCC2)cc1	322	-2.1% (inactive)	17.2% (inactive)	94.9	-24.9% (inactive)	106	-0.522 (inactive)	-3.2e-05 (inactive)	0.00582 (inactive)	11.5% (inactive)	25.7% (inactive)
CCC(=O)N1CCCc2cc(S(=O)(=O)N3CCCc4ccccc43)ccc21	684	2.1% (inactive)	-1.8% (inactive)	100	-142% (inactive)	125	-0.552 (inactive)	3.3e-05 (inactive)	0.00501 (inactive)	20% (inactive)	34% (inactive)
CN(CCC#N)C(=O)COC(=O)c1ccc(Cl)c(S(N)(=O)=O)c1	426	-2.2% (inactive)	17.6% (inactive)	58.5	-96.3% (inactive)	102	-0.539 (inactive)	-5.1e-05 (inactive)	0.00521 (inactive)	16.3% (inactive)	25.4% (inactive)
O=C(c1ccco1)N1CCN(C(=O)c2ccc(Cn3cc(Br)cn3)o2)CC1	371	2.6% (inactive)	9.6% (inactive)	102	-21.6% (inactive)	105	-0.456 (inactive)	-4.2e-05 (inactive)	0.00591 (inactive)	13.3% (inactive)	12.9% (inactive)
